Bioassay records: PubChem, Sanford-Burnham Center for Chemical Genomics
PMI act hi M6P – activators of human phosphomannose isomerase at near-saturating mannose 6-phosphate; hit rate 0.34% among 190,000; activation factor at 20 µM; coupled PMI enzyme assay, resazurin fluorescence, 20 min; stronger effect = higher value; 1 = untreated enzyme, 0 = substrate-free blank;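 active = activation factor of 2 or more at 20 µM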
Target sequence (P34949 whole entry, looked up): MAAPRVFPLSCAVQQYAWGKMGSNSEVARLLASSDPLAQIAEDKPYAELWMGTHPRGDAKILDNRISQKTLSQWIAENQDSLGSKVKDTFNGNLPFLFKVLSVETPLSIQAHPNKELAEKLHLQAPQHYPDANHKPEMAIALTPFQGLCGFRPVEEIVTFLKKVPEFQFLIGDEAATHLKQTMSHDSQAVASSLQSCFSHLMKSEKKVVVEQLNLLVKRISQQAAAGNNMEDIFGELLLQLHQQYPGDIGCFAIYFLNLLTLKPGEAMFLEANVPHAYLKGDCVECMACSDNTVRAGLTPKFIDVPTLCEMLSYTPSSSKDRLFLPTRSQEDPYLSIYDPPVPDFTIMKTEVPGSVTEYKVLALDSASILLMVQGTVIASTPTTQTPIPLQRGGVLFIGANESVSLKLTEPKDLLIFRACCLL
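Material: human phosphomannose isomerase with PGI, G6PDH, diaphorase coupling enzymes / Reagent: Man-6-P substrate 1.0 mM / Dosing: single compound dose of 20 µM, 1% DMSO final / Incubation: enzyme reaction with compound 20 min at room temperature / Signal: resorufin fluorescence (Ex 544/Em 590 nm) from resazurin via diaphorase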
G6PDH CS – L. mesenteroides G6PDH inhibition counter-screen; Purified L. mesenteroides G6PDH, diaphorase/resazurin coupled fluorescence, 45 min; inhibition, % at 5 µM; hit rate 0.12% among 200,000; in the data active = inhibition above about 50%
Diaphorase inh – diaphorase inhibition or chemical oxidation counter-screen | diaphorase resazurin-to-resorufin fluorescence, NADH, 16 min; bacterial (C. kluyveri) enzyme, not human | inhibition, % at 20 µM | hit rate 0.69% among 190,000 | AID 1217;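 active = primary screen inhibition at 20 µM above a set limit, cut at about 50% in these data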;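 note: plate controls were DMSO with full reaction for no effect and wells lacking NADH for full effect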
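Benchmarks: positive control wells lacking NADH, neutral wells with DMSO only. System: bacterial diaphorase enzyme (C. kluyveri). Input: 0.14 U/mL diaphorase, enzyme working solution. Detection: resorufin fluorescence, excitation 544 nm, emission 590 nm. Times: 16-min room-temperature incubation before reading.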
Diaphorase act – diaphorase activation or chemical reduction counter-screen; Diaphorase/resazurin coupled assay, resorufin fluorescence, 16 min; stronger effect = higher value; 1 = vehicle wells, 0 = NADH-free wells; activation factor at 20 µM; hit rate 0.005% among 190,000; AID 1229;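 active = diaphorase activity raised at least twofold by the compound at 20 µM; inactive = activation factor below 2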
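Material: purified diaphorase enzyme from Clostridium kluyveri / Medium: HEPES pH 7.4 buffer with MgCl2 and Tween 20 / Schedule: enzyme reaction of 16 min at room temperature / Measured by: resorufin fluorescence, excitation 544 nm, emission 590 nm / Evaluation: rise in resorufin formation, marking diaphorase activation or chemical reduction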
PMI activator – phosphomannose isomerase (human) activation | hit rate 0.005% among 190,000 | purified human PMI, coupled resazurin fluorescence, 20 min; stronger effect = higher value; 1 = vehicle control, 0 substrate-free wells | activation factor at 20 µM | AID 1214 | P34949;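 active = activation factor of 2 or more at 20 µM, relative to plate controls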
Active calls of the source: *. An excerpt weighted towards active compounds, which were near 1.1% of everything screened.

SMILES	PMI act hi M6P	G6PDH CS	Diaphorase inh	Diaphorase act	PMI activator
Fc1cccc(Nc2nc(Cl)nc(Cl)n2)c1	2.2*	4	2	1	1.8
N#CC1=C(N)OC2=C(C(=O)CCC2)C1CCc1ccccc1 (stereo not drawn)	0.9	2	21	0.8	0.8
O=C1N/C(=C/c2cccs2)C(=O)N1Cc1ccc(Br)cc1	1.1	14	-25	1.3	1.2
CCCCCOc1ccc(NC(=O)CSc2cccc3cccnc23)cc1	0.9	-1	21	0.8	1
Cc1ccc(NC(=O)c2ccc(Nc3c([N+](=O)[O-])cc([N+](=O)[O-])cc3[N+](=O)[O-])cc2)cc1	1	-2	10	0.9	1.2
CCOC(=O)Cc1csc(NC(=O)NC2(C(F)(F)F)Oc3ccc(Cl)cc3O2)n1 (stereo not drawn)	0.5	33	42	0.6	0.5
O=C(NCCc1ccccc1)c1ccc2nc(-c3ccco3)c(-c3ccco3)nc2c1	1.1	25	49	0.5	1.1
CCNc1nc(NCC)n2c(SCC(=O)NC34CC5CC(CC(C5)C3)C4)nnc2n1	1	0	12	0.9	1
NC(=O)c1cc2ccccc2o/c1=N/NC(=O)c1cccs1	1	2	69*	0.3	0.9
COCc1cc(CN2CCN(C)CC2)c(O)c2ncccc12	0.6	42	32	0.7	0.6
Nc1c(N2CCOCC2)cc(Cl)c2nonc12	0.3	49	43	0.6	0.6
Oc1c(CN2CCOCC2)cc(COCc2ccccc2)c2cccnc12	0.8	-4	53*	0.5	0.5
CC1(C)CC(=O)C(CC2=C(O)CC(C)(C)CC2=O)=C(O)C1	0.9	13	13	0.9	0.6
CC(=O)C(C(C)=O)c1c(Cl)c(O)c(O)c2c(C(=O)c3ccccc3)coc12	0.4	7	67*	0.3	0.4
COc1ccc(NC2CC(=O)N(C(C)C)C2=O)cc1 (stereo not drawn)	0.9	-10	6	0.9	0.8
CCOC(=O)C1=C(C)N=C2c3ccccc3C(=O)C2C1c1ccc(Cl)cc1 (stereo not drawn)	1	3	11	0.9	0.9
O=S(=O)(NCC1CCCO1)c1cnc(Cl)c(Br)c1 (stereo not drawn)	1	6	6	0.9	1
O=C1c2ccccc2C(=O)c2c1oc(C(F)(F)F)c2C(=O)c1ccccc1	1.3	57*	6	0.9	1.3
c1ccc(-c2nnc(CN3CCCc4ccccc43)o2)cc1	2.1*	4	0	1	1.5
O=S(=O)(Nc1ccc2c(c1)nc1n2CCN(Cc2ccccc2)C1)c1ccc(F)cc1	2.1*	10	24	0.8	1.6
COc1ccc(C2=NO[C@@H]3[C@@H]4C[C@@H]([C@H]5C(=O)N(c6ccc7c(c6)OCO7)C(=O)[C@@H]45)[C@H]23)cc1OC	0.7	-8	26	0.7	0.9
Cc1ccc(S(=O)(=O)N/N=C2\C(=O)C3(C)CCC2C3(C)C)cc1 (stereo not drawn)	2.1*	11	8	0.9	1.8
COc1ccc2c(c1O)-c1ccccc1CCN(C)C2	0.9	14	0	1	1
Clc1ccc(-c2ccc(/C=N/Nc3cc(N4CCOCC4)nc(N4CCOCC4)n3)o2)cc1	0.5	9	29	0.7	0.5
CCOC(=O)c1cn(-c2c(Cl)cccc2Cl)c2cc(Cl)c([N+](=O)[O-])cc2c1=O	1.1	0	52*	0.5	1.1
SMILES	PMI act hi M6P	G6PDH CS	Diaphorase inh	Diaphorase act	PMI activator
CCN(CC)S(=O)(=O)c1ccc(C(=O)NCCc2cc3c(OC)ccc(OC)c3[nH]c2=O)cc1	0.8	14	24	0.8	0.8
CC(C)C1Nc2ccc(C(=O)O)cc2C2C=CCC21 (stereo not drawn)	1.1	24	42	0.6	1.3
CC(C)C(=O)N1CCc2cc(-c3csc(N)n3)ccc21	2.1*	-2	12	0.9	1.7
O=C(CSc1n[nH]c(-c2ccccc2)n1)c1ccc(O)c(O)c1	1	12	71*	0.3	1.1
COc1ccc(C(C(=O)NC(C)(C)C)N(CC2CCCO2)C(=O)CCC(=O)Nc2cc(C)on2)cc1 (stereo not drawn)	1	3	-4	1	1.1
CCOC(=O)CCCCC(=O)c1[nH]c(=O)[nH]c1CSc1nnc2c3ccccc3n(C(C)C)c2n1	1	4	4	1	1.1
CCn1cc(CCC(=O)O)c(C)n1	2.3*	1	-11	1.1	1.9
COc1cc2c(cc1NC(=O)CSc1ccc(C)cc1)oc1ccccc12	0.9	1	31	0.7	0.9
O=C(Nc1cccn(Cc2c(F)cccc2Cl)c1=O)NC1CCCCC1	0.8	9	4	1	0.9
CCC1(C(=O)c2ccc(Cl)cc2)C2c3ccccc3OC(=O)C21C(=O)Nc1ccccc1 (stereo not drawn)	0.9	-6	26	0.7	0.9
O=C(NNc1ccc(O)cc1)c1ccc(Br)cc1	2.2*	3	20	0.8	1.5
CC(=O)N/N=C/c1c(C)[nH]n(-c2ccccc2)c1=O	0.9	18	56*	0.4	0.7
CCOC(=O)c1c(NC(=S)Nc2ccc(Cl)cc2)sc(C)c1C	1	4	8	0.9	1
CCOP(=O)(OCC)c1nc(/C=C/c2ccccc2)oc1NCc1ccccc1	0.9	6	54*	0.5	0.9
Cc1cccc2cc(C(c3nnnn3CC3CCCO3)N3CCCc4ccccc43)c(=O)[nH]c12 (stereo not drawn)	0.5	5	60*	0.4	0.8
CC(Sc1nnc(NC2CCCCC2)s1)C(=O)Nc1ccc2c(c1)C(=O)c1ccccc1C2=O (stereo not drawn)	1.1	7	56*	0.4	1.1
CCOc1cc2c(C#N)c(N3CCNCC3)nc(N)c2c(N)n1	0.4	18	46	0.5	0.3
CC(C)C(=O)NC(c1ccccc1)c1cc([N+](=O)[O-])c2cccnc2c1O (stereo not drawn)	0.4	55*	39	0.6	0.8
Cc1cc(SCC(=O)c2ccc(O)c(O)c2)nc2ccccc12	1.1	2	50*	0.5	0.8
NN/C(=C\[N+](=O)[O-])Nc1ccccc1	2.6*	-7	6	0.9	1.7
